Three molecules from ChEMBL document CHEMBL1152322, “Evaluating indole-related derivatives as precursors in the directed biosynthesis of diazepinomicin analogues” (2009) can be followed below.

≈ marks a conversion by molar mass, not a printed value. Where only a bound is given, the exact number is not on record here.

For one assay, the system named is Escherichia coli. Briefly: Antimicrobial activity against Escherichia coli 389 GC4560 expressing imp after 18 hrs by broth dilution method. It counts as functional. As to conditions: Escherichia coli, 389, 18 h. A digest of the protocol: (§1)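 MIC by broth dilution per NCCLS recommendations in Mueller-Hinton II medium. Inoculum 5 × 10^5 cfu/mL, antibiotic concentrations 128-0.0625 µg/mL. Microtiter plates incubated 18 h at 35 °C in ambient air. MIC read at end of incubation.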
On the technique in general: In broth dilution the organism is exposed to a series of concentrations in liquid medium.
Usually MIC stands for the lowest concentration found to suppress growth. Turning to `CC(C)=CCC/C(C)=C/CC/C(C)=C/CN1C(=O)c2cc(F)cc(O)c2Nc2c(O)cc(O)cc21`, the MIC is > 128 µg/mL.

`CC(C)=CCC/C(C)=C/CC/C(C)=C/CN1C(=O)c2ccc(F)c(O)c2Nc2c(O)cc(O)cc21`: the MIC was > 128 µg/mL.

As for `CC(C)=CCC/C(C)=C/CC/C(C)=C/CN1C(=O)c2cccc(O)c2Nc2c(O)cc(O)cc21` [DIAZEPINOMICIN], the MIC is > 128 µg/mL.

The next assay concerns Escherichia coli. Briefly: Antimicrobial activity against Escherichia coli 442 GC4559 after 18 hrs by broth dilution method. It counts as functional. As to conditions: Escherichia coli, 442, 18 h. Put shortly:
as §1
For `CC(C)=CCC/C(C)=C/CC/C(C)=C/CN1C(=O)c2cc(F)cc(O)c2Nc2c(O)cc(O)cc21`, the MIC is > 128 µg/mL.

On to `CC(C)=CCC/C(C)=C/CC/C(C)=C/CN1C(=O)c2ccc(F)c(O)c2Nc2c(O)cc(O)cc21`, for which the MIC was > 128 µg/mL.

`CC(C)=CCC/C(C)=C/CC/C(C)=C/CN1C(=O)c2cccc(O)c2Nc2c(O)cc(O)cc21` [DIAZEPINOMICIN]: the MIC was > 128 µg/mL.

The next assay concerns Staphylococcus aureus. Put plainly: Antimicrobial activity against Staphylococcus aureus 375 ATCC 3538p after 18 hrs by broth dilution method. It counts as functional. The settings on record: Staphylococcus aureus, 375, 18 h. A digest of the protocol:
as §1
`CC(C)=CCC/C(C)=C/CC/C(C)=C/CN1C(=O)c2cc(F)cc(O)c2Nc2c(O)cc(O)cc21` showed an MIC of 16 µg/mL (≈ 33.3 µM).

The molecule `CC(C)=CCC/C(C)=C/CC/C(C)=C/CN1C(=O)c2ccc(F)c(O)c2Nc2c(O)cc(O)cc21` showed an MIC of 32 µg/mL (≈ 66.6 µM).

In the case of `CC(C)=CCC/C(C)=C/CC/C(C)=C/CN1C(=O)c2cccc(O)c2Nc2c(O)cc(O)cc21` [DIAZEPINOMICIN], the MIC came out at 16 µg/mL (≈ 34.6 µM).

The test system of the next assay is Enterococcus faecium. Put plainly: Antimicrobial activity against vancomycin-resistant Enterococcus faecium 379 NC12204 after 18 hrs by broth dilution method. The settings on record: Enterococcus faecium, 379, 18 h. It counts as functional. A digest of the protocol: (§2)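 MIC by broth dilution following NCCLS recommendations, Mueller-Hinton II medium; inoculum 5 × 10^5 cfu/mL; antibiotic range 128-0.0625 µg/mL; microtiter plates incubated 18 h at 35 °C in ambient air; MIC read after incubation.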
For the molecule `CC(C)=CCC/C(C)=C/CC/C(C)=C/CN1C(=O)c2cc(F)cc(O)c2Nc2c(O)cc(O)cc21`, 16 µg/mL (≈ 33.3 µM) was the least that counted as inhibitory (MIC).

In turn, `CC(C)=CCC/C(C)=C/CC/C(C)=C/CN1C(=O)c2ccc(F)c(O)c2Nc2c(O)cc(O)cc21` had an MIC of 32 µg/mL (≈ 66.6 µM).

With `CC(C)=CCC/C(C)=C/CC/C(C)=C/CN1C(=O)c2cccc(O)c2Nc2c(O)cc(O)cc21` [DIAZEPINOMICIN], inhibition of growth (MIC) required 32 µg/mL (≈ 69.2 µM).

A further assay relates to Candida albicans. Briefly: Antimicrobial activity against Candida albicans 54 CA300 after 18 hrs by broth dilution method. It counts as functional. The settings on record: Candida albicans, 54, 18 h. A digest of the protocol: as §1
On to `CC(C)=CCC/C(C)=C/CC/C(C)=C/CN1C(=O)c2cc(F)cc(O)c2Nc2c(O)cc(O)cc21`, for which the MIC is > 128 µg/mL.

In the case of `CC(C)=CCC/C(C)=C/CC/C(C)=C/CN1C(=O)c2ccc(F)c(O)c2Nc2c(O)cc(O)cc21`, the MIC was > 128 µg/mL.

For `CC(C)=CCC/C(C)=C/CC/C(C)=C/CN1C(=O)c2cccc(O)c2Nc2c(O)cc(O)cc21` [DIAZEPINOMICIN], the MIC is > 128 µg/mL.

The test system of a further assay is Enterococcus faecium. Briefly: Antimicrobial activity against Enterococcus faecium 436 ID3151 after 18 hrs by broth dilution method. It counts as functional. The settings on record: Enterococcus faecium, 436, 18 h. A digest of the protocol:
as §1
The molecule `CC(C)=CCC/C(C)=C/CC/C(C)=C/CN1C(=O)c2cc(F)cc(O)c2Nc2c(O)cc(O)cc21` came in with an MIC of 32 µg/mL (≈ 66.6 µM).

`CC(C)=CCC/C(C)=C/CC/C(C)=C/CN1C(=O)c2ccc(F)c(O)c2Nc2c(O)cc(O)cc21` displayed a minimum inhibitory concentration (MIC) of 32 µg/mL (≈ 66.6 µM).

In turn, `CC(C)=CCC/C(C)=C/CC/C(C)=C/CN1C(=O)c2cccc(O)c2Nc2c(O)cc(O)cc21` [DIAZEPINOMICIN] came in with an MIC of 64 µg/mL (≈ 138 µM).

A further assay relates to Staphylococcus aureus. Briefly: Antimicrobial activity against methicillin-resistant Staphylococcus aureus 310 SSC8224 after 18 hrs by broth dilution method. As to conditions: Staphylococcus aureus, 310, 18 h. It counts as functional. A digest of the protocol: as §2
Take `CC(C)=CCC/C(C)=C/CC/C(C)=C/CN1C(=O)c2cc(F)cc(O)c2Nc2c(O)cc(O)cc21`: the MIC is 8 µg/mL (≈ 16.6 µM).

Take `CC(C)=CCC/C(C)=C/CC/C(C)=C/CN1C(=O)c2ccc(F)c(O)c2Nc2c(O)cc(O)cc21`: the lowest concentration to inhibit growth (MIC) was 16 µg/mL (≈ 33.3 µM).

Turning to `CC(C)=CCC/C(C)=C/CC/C(C)=C/CN1C(=O)c2cccc(O)c2Nc2c(O)cc(O)cc21` [DIAZEPINOMICIN], the lowest concentration to inhibit growth (MIC) was 8 µg/mL (≈ 17.3 µM).
